The record followed here is ChEMBL document CHEMBL1150594, “Suberosols A-D, four new sesquiterpenes with beta-caryophyllene skeletons from a Taiwanese gorgonian coral Subergorgia suberosa” (2002).

What all share (type): functional
Holding throughout (settings): read-out: ED50 (the source's name)

In one assay the test system is HT-29. Description: Cytotoxicity against human HT-29 cells by MTT assay. In short, it runs like this:
(§1)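 Growth inhibition of cancer cells read by a modified MTT colorimetric method, following a previously described procedure. P-388 cells were obtained from an academic laboratory; A549 and HT-29 cells came from the American Type Culture Collection.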

The next assay relates to P388. Description: Cytotoxicity against mouse P388 cells by MTT assay. The procedure, abridged: as §1
On the technique in general: Formazan colour is commonly taken as a measure of viable cells.

The next assay deals with A549. As to the kind of experiment: Cytotoxicity against human A549 cells by MTT assay. The procedure, abridged:
as §1

Values after ≈ are worked out from the molar mass of the structure shown.

With `C=C1CC/C=C(\C)C(=O)C[C@@H]2[C@@H]1CC2(C)C` [BUDDLEDIN C], the EC50 worked out at 3.6 µg/mL (≈ 16.5 µM) with HT-29, 4.6 µg/mL (≈ 21.1 µM) in the assay with P388 and 3.8 µg/mL (≈ 17.4 µM) with A549.

For the compound `C=C1CC/C=C(/C)C(=O)C[C@@H]2[C@@H]1CC2(C)C` [BUDDLEDIN D], the EC50 with HT-29 came to 6.6 µg/mL (≈ 30.2 µM); with P388 it was 6.3 µg/mL (≈ 28.9 µM); in the assay on A549, 8.9 µg/mL (≈ 40.8 µM).

For `C=C1CC[C@H]2O[C@]2(C)[C@@H](O)C[C@@H]2[C@@H]1CC2(C)C` [SUBEROSOL A], the EC50 was > 50 µg/mL with HT-29, 3.8 µg/mL (≈ 16.1 µM) with P388 and > 50 µg/mL in the assay with A549.

As to `C=C1CC[C@H]2O[C@]2(C)[C@H](O)C[C@@H]2[C@@H]1CC2(C)C` [SUBEROSOL B], the figures for the EC50 with HT-29, with P388 and in the assay on A549 were > 50 µg/mL, 7.4 µg/mL (≈ 31.3 µM) and > 50 µg/mL, respectively.

For the compound `C=C1CC/C=C(\C)[C@H](O)C[C@@H]2[C@@H]1CC2(C)C` [SUBEROSOL C], the EC50 with HT-29 is 2.3 µg/mL (≈ 10.4 µM); with P388, 2.1 µg/mL (≈ 9.53 µM); with A549, 5.6 µg/mL (≈ 25.4 µM).

As to `C=C1CC/C=C(/C)[C@@H](O)C[C@@H]2[C@@H]1CC2(C)C` [SUBEROSOL D], the EC50 was 3.8 µg/mL (≈ 17.2 µM) in the assay on HT-29, 3.3 µg/mL (≈ 15 µM) in the assay with P388 and 4.2 µg/mL (≈ 19.1 µM) in the assay with A549.
